Biological target: T1, OR1A1 (Homo sapiens) (UniProt Q9P1Q5)
T1 sequence (whole entry): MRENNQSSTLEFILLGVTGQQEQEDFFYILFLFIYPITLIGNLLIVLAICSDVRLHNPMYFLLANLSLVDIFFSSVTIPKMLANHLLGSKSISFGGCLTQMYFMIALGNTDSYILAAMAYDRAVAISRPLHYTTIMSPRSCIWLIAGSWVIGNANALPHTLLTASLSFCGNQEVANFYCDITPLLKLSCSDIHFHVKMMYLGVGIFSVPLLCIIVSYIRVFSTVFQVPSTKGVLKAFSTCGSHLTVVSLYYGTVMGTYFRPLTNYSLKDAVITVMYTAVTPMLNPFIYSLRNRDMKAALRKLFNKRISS
Settings: stereoisomer not certain
Outline: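 Whether a receptor–molecule pair is responsive (active) rests on the original authors' judgment that its measured signal was statistically different from baseline. Pairs without that judgment are non-responsive (inactive). Sources used varied assay methods, commonly transient luciferase assays in mammalian cell lines.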
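Further: active if original authors judged signal statistically different from baseline.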

SMILES | odorant receptor agonist call
CSCSC | inactive
CC(=O)C=CC1C(C)=CCCC1(C)C (configuration not stated) | inactive
CC(=O)Oc1ccccc1 | inactive
CCC(C(=O)O)c1ccccc1 (configuration not stated) | inactive
SCc1cccs1 | inactive
C=C(C)C1CC=C(C)C(OC(C)=O)C1 (configuration not stated) | inactive
CC1CCC(C(C)C)C(=O)C1 (configuration not stated) | active
O=C(c1ccccc1)c1ccccc1 | active
CC(CC=O)CCCC(C)(C)O (configuration not stated) | active
COC(=O)Cc1ccccc1C | active
CCC(C)CO (configuration not stated) | inactive
CCC=CCC=O | inactive
O=c1ccc2ccccc2o1 | inactive
Cc1c[nH]c2ccccc12 | inactive
CC=CC(=O)C(C)CC (configuration not stated) | inactive
CC(=O)C=CC1=C(C)CCCC1(C)C | inactive
C=CCSC | inactive
CCCCCCCCC=CC=O | inactive
CCCCCC(=O)OCC | active

SMILES | odorant receptor agonist call
Cc1occc1S | inactive
CCC(=O)C1=NCCC1 | inactive
CCCCCCCC1CCC(=O)O1 (configuration not stated) | inactive
CCCC(=O)OC | inactive
CC(C)c1ccc(C=O)cc1 | inactive
CCOC(=O)Cc1cccc(Br)c1 | active
CSSc1ccoc1C | inactive
CCCC(=O)C(C)CC (configuration not stated) | inactive
CCCC(C)C=O (configuration not stated) | inactive
CC(C)=CC1CC(C)CCO1 (configuration not stated) | inactive
CCCCC(=O)CC(C)=O | active
CSSSC | inactive
CCCCOC=O | inactive
Cc1cccc(C)c1O | inactive
C=C(C)C1CC=C(C)CC1 (configuration not stated) | active
COc1cccc(OC)c1O | inactive
Cc1occc(=O)c1O | inactive
COc1nccnc1C(C)C | inactive
